Experimental data from ChEMBL document CHEMBL1938323, “Phenolic substances from Phagnalon rupestre protect against 2,4,6-trinitrochlorobenzene-induced contact hypersensitivity” (2011).
Calls of active or inactive are those of the source. No cut-off for these calls is given here.

Assays:
Mus musculus [1] = assay: Antihypersensitivity against TNCB-induced contact hypersensitivity in BALB/c mouse ear assessed as inhibition of edema at 0.5 mg/ear applied […] after 30 mins, 24 hrs and 48 hrs of TNCB challenge measured after 24 hrs relative to control; type: functional
Outline: (§1)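 Female BALB/c mice (7–9 weeks) challenged on each ear with 10 μL 1% TNCB in acetone six days after sensitization. Compounds given at 0.5 mg/ear in EtOH–H2O 8:2 at 30 min, 24 h and 48 h. Ear thickness measured by micrometer at 24 and 72 h. Edema is inflamed minus naive thickness; inhibition versus control. Dunnett's test.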

Mus musculus [2] = assay: Antihypersensitivity against TNCB-induced contact hypersensitivity in BALB/c mouse ear assessed as inhibition of edema at 0.5 mg/ear applied tropically after 30 mins, 24 hrs and 48 hrs of TNCB challenge measured after 72 hrs relative to control; type: functional; outline: as §1
Mus musculus [3] = assay: Antihypersensitivity activity against TNCB-induced atopic dermatitis in BALB/c mouse ear assessed as inhibition of ear thickness at 0.5 mg/ear applied topically three times per week 30 min TNCB post challenge measured on day 11 onwards; type: functional
Outline: (§2)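 BALB/c mice sensitized with 10 μL 0.3% TNCB in acetone on both inner ears at day −7, then re-challenged at the same site three times per week over days 0–21. Ear thickness measured by digital micrometer. Edema is the difference between naive and inflamed ear thickness. Inhibition calculated relative to the control group.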

Mus musculus [4] = organism: Mus musculus; assay: Antihypersensitivity activity against TNCB-induced acute contact hypersensitivity in BALB/c mouse ear assessed as inhibition of neutrophil infiltration by measuring MPO activity at 0.5 mg/ear measured after 72 hrs relative to control; type: functional
Outline: (§3)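 Female BALB/c mice were challenged on both ears with 10 μL 1% TNCB in acetone. Test compounds (0.5 mg/ear in EtOH–H2O 8:2) or dexamethasone (0.025 mg/ear in acetone) were applied topically at 30 min, 24 h and 48 h. Ear tissue was taken at 24 or 72 h and homogenized in phosphate buffer with 0.5% HTAB. MPO was read by TMB/H2O2, 3 min at 37 °C, A630. n ≥5 ear samples.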

Mus musculus [5] = organism: Mus musculus; assay: Antihypersensitivity activity against TNCB-induced contact hypersensitivity in BALB/c mouse ear assessed as decrease IL1-beta levels at 0.5 mg/ear measured at 24 hrs by ELISA relative to control; type: functional
Outline: (§4)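 Acute CHS: female BALB/c mice challenged with 1% TNCB (10 μL/ear). Topical treatment at 30 min, 24 h and 48 h: compounds 0.5 mg/ear, dexamethasone 0.025 mg/ear. Ears collected at 24 and 72 h and homogenized. Cytokines measured by ELISA in triplicate and expressed as pg/mL. n ≥4 animals; Dunnett's test versus control.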

Mus musculus [6] = organism: Mus musculus; assay: Antihypersensitivity activity against TNCB-induced contact hypersensitivity in BALB/c mouse ear assessed as decrease IL1-beta levels at 0.5 mg/ear measured at 72 hrs by ELISA relative to control; type: functional; outline: as §4
Mus musculus [7] = organism: Mus musculus; assay: Antihypersensitivity activity against TNCB-induced contact hypersensitivity in BALB/c mouse ear assessed as decrease IL2 levels at 0.5 mg/ear measured after 72 hrs by ELISA relative to 24 hrs; type: functional; outline: as §4
Mus musculus [8] = organism: Mus musculus; assay: Antihypersensitivity activity against TNCB-induced contact hypersensitivity in BALB/c mouse ear assessed as decrease IL4 levels at 0.5 mg/ear measured after 24 to 72 hrs by ELISA; type: functional, organism-based; outline: as §4
RAW264.7 [9] = assay: Antiinflammatory activity in mouse RAW264.7 cells assessed as inhibition of LPS-induced MMP9 expression by Western blotting; type: functional, cell-based
Outline: (§5)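 RAW 264.7 cells were plated at 2×10^5 cells/mL and switched to DMEM with 0.5% FBS when subconfluent. They were pretreated 1 h with compound (25, 50, 100 μM) or PBS vehicle, then given LPS 1 μg/mL. Cells were lysed after 24 h. MMP-9 was measured by Western blot, normalized to β-actin, with % inhibition versus control. Three experiments.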

RAW264.7 [10] = assay: Antiinflammatory activity in mouse RAW264.7 cells assessed as inhibition of LPS-induced MMP9 expression at 25 uM by Western blotting relative to control; type: functional; outline: as §5
RAW264.7 [11] = assay: Antiinflammatory activity in mouse RAW264.7 cells assessed as inhibition of LPS-induced MMP9 expression at 50 uM by Western blotting relative to control; type: functional; outline: as §5
RAW264.7 [12] = assay: Antiinflammatory activity in mouse RAW264.7 cells assessed as inhibition of LPS-induced MMP9 expression at 100 uM by Western blotting relative to control; type: functional; outline: as §5
Mus musculus [13] = organism: Mus musculus; assay: Antihypersensitivity activity against TNCB-induced contact hypersensitivity in BALB/c mouse ear assessed as decrease TNFalpha levels at 0.5 mg/ear measured at 24 hrs by ELISA relative to control; type: functional; outline: as §4
Mus musculus [14] = organism: Mus musculus; assay: Antihypersensitivity activity against TNCB-induced contact hypersensitivity in BALB/c mouse ear assessed as decreased COX2 expression at 0.5 mg/ear after at 24 hrs by Western blotting relative to control; type: functional
Mus musculus [15] = organism: Mus musculus; assay: Antihypersensitivity activity against TNCB-induced contact hypersensitivity in BALB/c mouse ear assessed as decreased COX2 expression at 0.5 mg/ear after at 72 hrs by Western blotting relative to control; type: functional
Mus musculus [16] = organism: Mus musculus; assay: Antihypersensitivity activity against TNCB-induced contact hypersensitivity in BALB/c mouse ear assessed as inhibition of MMP9 production at 0.5 mg/ear measured at 24 hrs by Western blot analysis relative to control; type: functional
Mus musculus [17] = assay: Antihypersensitivity activity against TNCB-induced atopic dermatitis in BALB/c mouse ear assessed as inhibition of ear thickness at 0.5 mg/ear applied topically three times per week 30 min TNCB post challenge measured on day 7 onwards; type: functional; outline: as §2
Mus musculus [18] = organism: Mus musculus; assay: Antihypersensitivity activity against TNCB-induced acute contact hypersensitivity in BALB/c mouse ear assessed as inhibition of neutrophil infiltration by measuring MPO activity at 0.5 mg/ear measured after 24 hrs relative to control; type: functional; outline: as §3
Mus musculus [19] = organism: Mus musculus; assay: Antihypersensitivity activity against TNCB-induced acute contact hypersensitivity in BALB/c mouse ear assessed as inhibition of neutrophil infiltration by measuring MPO activity at 0.5 mg/ear measured after 22 days of repeated application of TNCB relative to control; type: functional
Outline: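 Repeated-challenge protocol in BALB/c mice: sensitized with 10 μL 0.3% TNCB in acetone on both inner ears at day −7, then 0.3% TNCB three times weekly over days 0–21. Ears were excised on day 22 and homogenized in 0.5% HTAB phosphate buffer. MPO was read by TMB/H2O2, 3 min at 37 °C, A630. n ≥5 ear samples.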

[20] = Inhibition of NF-kappaB activation
Mus musculus [21] = assay: Antihypersensitivity against TNCB-induced contact hypersensitivity in BALB/c mouse ear assessed as inhibition of edema at 0.025 mg/ear applied […] after 30 mins, 24 hrs and 48 hrs of TNCB challenge measured after 24 hrs relative to control; type: functional
Outline: (§6)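 Female BALB/c mice, 7–9 weeks old, were challenged with 10 μL 1% TNCB in acetone per ear. Dexamethasone (20 μL, in acetone) was applied topically to both ears at 30 min, 24 h and 48 h after challenge. Thickness was taken by digital micrometer at 24 h or 72 h; edema is inflamed minus naive ear, with inhibition relative to control. Reported as mean ± SEM, ≥6 animals, Dunnett's test.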

Mus musculus [22] = assay: Antihypersensitivity against TNCB-induced contact hypersensitivity in BALB/c mouse ear assessed as inhibition of edema at 0.025 mg/ear applied […] after 30 mins, 24 hrs and 48 hrs of TNCB challenge measured after 72 hrs relative to control; type: functional; outline: as §6
Mus musculus [23] = assay: Antihypersensitivity activity against TNCB-induced atopic dermatitis in BALB/c mouse ear assessed as inhibition of ear thickness at 0.025 mg/ear applied topically three times per week 30 min TNCB post challenge measured up to 25 days; type: functional, organism-based; settings: in the assay text read “up to 21 days” for “up to 25 days”; outline: as §2
Mus musculus [24] = organism: Mus musculus; assay: Antihypersensitivity activity against TNCB-induced acute contact hypersensitivity in BALB/c mouse ear assessed as inhibition of neutrophil infiltration by measuring MPO activity at 0.025 mg/ear measured after 24 to 72 hrs relative to control; type: functional; outline: as §3
Mus musculus [25] = organism: Mus musculus; assay: Antihypersensitivity activity against TNCB-induced acute contact hypersensitivity in BALB/c mouse ear assessed as inhibition of neutrophil infiltration by measuring MPO activity at 0.025 mg/ear measured after 22 days of repeated application of TNCB relative to control; type: functional
Outline: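 Female BALB/c mice were sensitized with 10 μL 0.3% TNCB in acetone on both inner ear surfaces, then painted with 0.3% TNCB three times weekly through days 0–21. On day 22 ears were homogenized in 50 mM PBS with 0.5% HTAB. Supernatant was read with H2O2 and tetramethylbenzidine, 3 min at 37 °C, acid-stopped, A630. Reported as mean ± SEM of ≥5 ear samples.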

Mus musculus [26] = organism: Mus musculus; assay: Antihypersensitivity activity against TNCB-induced contact hypersensitivity in BALB/c mouse ear assessed as decrease cytokines levels at 0.025 mg/ear measured at 24 hrs by ELISA relative to control; type: functional; outline: as §4
Mus musculus [27] = organism: Mus musculus; assay: Antihypersensitivity activity against TNCB-induced contact hypersensitivity in BALB/c mouse ear assessed as decreased COX2 expression at 0.025 mg/ear after at 24 hrs by Western blotting relative to control; type: functional
Mus musculus [28] = organism: Mus musculus; assay: Antihypersensitivity activity against TNCB-induced contact hypersensitivity in BALB/c mouse ear assessed as decreased COX2 expression at 0.025 mg/ear after at 72 hrs by Western blotting relative to control; type: functional
Mus musculus [29] = organism: Mus musculus; assay: Antihypersensitivity activity against TNCB-induced contact hypersensitivity in BALB/c mouse ear assessed as inhibition of MMP9 production at 0.025 mg/ear measured at 72 hrs by Western blot analysis relative to control; type: functional
Mus musculus [30] = organism: Mus musculus; assay: Antihypersensitivity activity against TNCB-induced contact hypersensitivity in BALB/c mouse ear assessed as inhibition of MMP9 production at 0.025 mg/ear measured at 24 hrs by ELISA relative to control

| Structure (SMILES) | inhibition (INH) (Mus musculus [1]) [%] | inhibition (INH) (Mus musculus [5]) [%] | inhibition (INH) (Mus musculus [6]) [%] | fold change (FC) (Mus musculus [7]) | inhibition (Mus musculus [8]) | inhibition (RAW264.7 [9]) | inhibition at 25 µM (RAW264.7 [10]) [%] | inhibition at 50 µM (RAW264.7 [11]) [%] | inhibition at 100 µM (RAW264.7 [12]) [%] | inhibition (INH) (Mus musculus [13]) [%] | inhibition (INH) (Mus musculus [14]) [%] | inhibition (INH) (Mus musculus [15]) [%] | inhibition (INH) (Mus musculus [16]) [%] | other results |
| --- | --- | --- | --- | --- | --- | --- | --- | --- | --- | --- | --- | --- | --- | --- |
| CC(C)=CCc1cc(O)ccc1O[C@@H]1O[C@H](CO)[C@@H](O)[C@H](O)[C@H]1O | 53 | >50 | 60 | 2 | inactive | Dose-dependent effect | 10 | 72 | 86 |  |  |  |  | inhibition (INH) (Mus musculus [2]): 50%; inhibition (INH) (Mus musculus [3]): 30%; inhibition (INH) (Mus musculus [4]): 43% |
| COC(=O)[C@]1(O)C[C@@H](OC(=O)/C=C/c2ccc(O)c(O)c2)[C@@H](O)[C@H](OC(=O)/C=C/c2ccc(O)c(O)c2)C1 | 45 | >50 | 60 | 2 | inactive | Dose-dependent effect | 26 | 85 | 90 | 39 | 49 | 29 | 41 |  |
| O=C(/C=C/c1ccc(O)c(O)c1)O[C@@H]1C[C@](O)(C(=O)O)C[C@@H](OC(=O)/C=C/c2ccc(O)c(O)c2)[C@H]1O (relative stereo) | 50 | >50 |  | 2 | inactive | Dose-dependent effect | 20 | 42 | 97 | 53 | 44 | 20 | 66 | inhibition (INH) (Mus musculus [17]): > 40%; inhibition (INH) (Mus musculus [18]): 20%; inhibition (INH) (Mus musculus [19]): 44%; inhibition [20]: Active |
| C[C@@H]1C[C@H]2[C@@H]3CCC4=CC(=O)C=C[C@]4(C)[C@@]3(F)[C@@H](O)C[C@]2(C)[C@@]1(O)C(=O)CO [DEXAMETHASONE] |  |  |  |  |  |  |  |  |  |  |  |  |  | inhibition (INH) (Mus musculus [21]): 78%; inhibition (INH) (Mus musculus [22]): 83%; inhibition (Mus musculus [23]): Active; inhibition (INH) (Mus musculus [24]): 65%; inhibition (INH) (Mus musculus [25]): 78%; inhibition (INH) (Mus musculus [26]): 50%; inhibition (INH) (Mus musculus [27]): 48%; inhibition (INH) (Mus musculus [28]): 43%; inhibition (INH) (Mus musculus [29]): 69%; inhibition (INH) (Mus musculus [30]): 81% |
| O=C(O[C@@H]1Cc2c(O)cc(O)cc2O[C@@H]1c1cc(O)c(O)c(O)c1)c1cc(O)c(O)c(O)c1 [EPIGALOCATECHIN GALLATE] |  |  |  |  |  |  | 70 | 75 | 90 |  |  |  |  |  |
